Source: paper PMC2889198 (Bioconjugate chemistry, 2009)

How the values were obtained:
[1] = system: Androgen receptor N-terminal domain (AR-NTD), C-terminal His6-tag; experiment: SPR binding kinetics of tris-NTA chip with His6-tagged AR-NTD; conditions: for kd Instant dissociation rate constant / ka Instant association rate constant: 25 °C, 1:1 binding model; for ka Instant association rate constant: Ni(II)-activated tris-NTA; for Kd: read-out: KD Equilibrium dissociation constant, 25 °C, 1:1 binding model
Method in brief: (§1)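 Streptavidin chip washed with 50 mM NaOH/1 M NaCl and run in HBS-P pH 7.4 at 25 °C. Flow cell 1 is a blank; the others carry biotin-tris-NTA at about 50 RU. Each cycle: 5 mM NiCl2 activation, His6-protein injection (1–10 nM; mKate in 1 nM steps, 7 nM omitted), 0.3 M EDTA strip, 0.25% SDS/0.5 M NaCl rinse. Duplicates, double-referenced, global 1:1 Langmuir fit.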

[2] = system: Tumor necrosis factor alpha-stimulated gene-6 (TSG6), C-terminal His6-tag; experiment: SPR binding kinetics of tris-NTA chip with His6-tagged TSG6; conditions: for ka Instant association rate constant / kd Instant dissociation rate constant: 25 °C, 1:1 binding model; for Kd: read-out: KD Equilibrium dissociation constant, 25 °C, 1:1 binding model
Method in brief: as §1

[3] = system: Monomeric Katushka (mKate), C-terminal His6-tag; experiment: SPR binding kinetics of tris-NTA chip with His6-mKate; conditions: for kd Instant dissociation rate constant / ka Instant association rate constant: 25 °C, 1:1 binding model; for ka Instant association rate constant: 1~10 nM analyte; for Kd: read-out: KD Equilibrium dissociation constant, 25 °C, 1:1 binding model
Method in brief: as §1

His6-tagged peptide […] = experiment: SPR binding kinetics of tris-NTA chip with His6-peptide; conditions: for ka Instant association rate constant / kd Instant dissociation rate constant: 25 °C, 1:1 binding model; for Kd: read-out: KD Equilibrium dissociation constant, 25 °C, 1:1 binding model
[4] = target: T1, Yeast cytosine deaminase (yCD), C-terminal His6-tag (Saccharomyces cerevisiae, UniProt Q12178); experiment: SPR binding kinetics of tris-NTA chip with His6-tagged yCD; conditions: for kon: read-out: ka Instant association rate constant; for koff: read-out: kd Instant dissociation rate constant
T1 sequence (Q12178 with tags, fused parts or gaps): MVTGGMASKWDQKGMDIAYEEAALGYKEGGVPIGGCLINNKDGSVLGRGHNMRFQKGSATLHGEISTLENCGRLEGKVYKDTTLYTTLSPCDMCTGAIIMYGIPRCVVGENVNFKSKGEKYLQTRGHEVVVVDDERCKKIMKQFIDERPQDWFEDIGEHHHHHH
Method in brief: as §1

[5] = target: hexahistidine (His6) tagged proteins; conditions: read-out: equilibrium dissociation constant KD between mono-NTA and His6; cited from earlier work

| Compound | kd Instant dissociation rate constant [1] | ka Instant association rate constant [1] | Kd [1] [nM] | ka Instant association rate constant [2] | kd Instant dissociation rate constant [2] | Kd [2] [nM] | kd Instant dissociation rate constant [3] | ka Instant association rate constant [3] | Kd [3] [nM] | ka Instant association rate constant (His6-tagged peptide […]) | kd Instant dissociation rate constant (His6-tagged peptide […]) | Kd (His6-tagged peptide […]) [nM] | kon [4] [M⁻¹ s⁻¹] | koff [4] [s⁻¹] | Kd [5] [nM] |
| --- | --- | --- | --- | --- | --- | --- | --- | --- | --- | --- | --- | --- | --- | --- | --- |
| O=C(O)CN(CC(=O)O)[C@@H](CCCCNC(=O)CCOCCOCCOCCOCCNC(=O)CN(CC(=O)NCCOCCOCCOCCOCCC(=O)NCCCC[C@@H](C(=O)O)N(CC(=O)O)CC(=O)O)[C@@H](CCCCNC(=O)CCCC[C@@H]1SC[C@@H]2NC(=O)N[C@@H]21)C(=O)NCCOCCOCCOCCOCCC(=O)NCCCC[C@@H](C(=O)O)N(CC(=O)O)CC(=O)O)C(=O)O [Compound 6a] | 1.29 10^−3 S^−1 | 0.94 10^5 M^−1 S^−1 | 13.7 | 6.89 10^5 M^−1 S^−1 | 4.84 10^−3 S^−1 | 7.03 | 1.53 10^−3 S^−1 | 5.38 10^5 M^−1 S^−1 | 2.84 | 3.09 10^5 M^−1 S^−1 | 3.97 10^−3 S^−1 | 12.8 |  |  |  |
| O=C(O)CN(CC(=O)O)[C@@H](CCCCNC(=O)CN(CC(=O)NCCCC[C@@H](C(=O)O)N(CC(=O)O)CC(=O)O)[C@@H](CCCCNC(=O)CCCC[C@@H]1SC[C@@H]2NC(=O)N[C@@H]21)C(=O)NCCCC[C@@H](C(=O)O)N(CC(=O)O)CC(=O)O)C(=O)O [Compound 6b] | 1.40 10^−3 S^−1 | 0.81 10^5 M^−1 S^−1 | 17.3 | 19.4 10^5 M^−1 S^−1 | 5.78 10^−3 S^−1 | 3 |  |  |  | 1.86 10^5 M^−1 S^−1 | 1.85 10^−3 S^−1 | 9.95 | 119000 | 0.00083 |  |
| O=C(O)CN(CC(=O)O)[C@@H](CCCNC(=O)CN(CC(=O)NCCC[C@@H](C(=O)O)N(CC(=O)O)CC(=O)O)[C@@H](CCCCNC(=O)CCCC[C@@H]1SC[C@@H]2NC(=O)N[C@@H]21)C(=O)NCCC[C@@H](C(=O)O)N(CC(=O)O)CC(=O)O)C(=O)O [Compound 6c] | 0.27 10^−3 S^−1 | 1.44 10^5 M^−1 S^−1 | 1.87 | 3.92 10^5 M^−1 S^−1 | 0.008 10^−3 S^−1 | 0.02 | 0.43 10^−3 S^−1 | 10.6 10^5 M^−1 S^−1 | 0.4 | 2.19 10^5 M^−1 S^−1 | 0.72 10^−3 S^−1 | 3.29 | 197000 | 0.00059 |  |
| O=C(O)CN(CC(=O)O)CC(=O)O [NTA, Nitrilotriacetic acid] |  |  |  |  |  |  |  |  |  |  |  |  |  |  | 10000 |
